Source: ChEMBL document CHEMBL1156237, “Antiviral activity of benzimidazole derivatives. II. Antiviral activity of 2-phenylbenzimidazole derivatives” (Bioorg Med Chem, 2010)
Calls of active or inactive are those of the source. The rule behind the calls is not given here.

Tests used:
[1] = Cytotoxicity against african green monkey Vero cells; type: cell-based; settings: chlorocebus sabaeus
Outline: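 Vero 76 monolayers exposed to serial compound dilutions, run in parallel on the same 24-well plates as the plaque-reduction assays. CC50 is the concentration reducing viability of mock-infected cells by 50%.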

[2] = system: Bovine viral diarrhea virus 1; assay: Antiviral activity against Bovine viral diarrhea virus NADL infected in MDBK cells assessed as protection from virus-induced cytopathogenicity after 3 to 4 days by MTT method; type: functional, organism-based, Bovine viral diarrhea virus 1-NADL; settings: Bovine viral diarrhea virus isolates and strains, MDBK
Outline: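 Cytopathogenicity protection assay. MDBK cells at 3 × 10^4/well, grown overnight to confluence. Infected with BVDV NADL at m.o.i. 0.01 in MEM-E with 0.5% inactivated FBS, 1 mM Na pyruvate and 1% kanamycin. Serial compound dilutions added after 1 h. After 3–4 days at 37 °C, viability read by MTT; EC50 is the concentration giving 50% protection.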

Human alphaherpesvirus 1 = assay: Antiviral activity against HSV1 KOS infected in african green monkey Vero cells after 3 days by plaque reduction assay; type: functional, organism-based; settings: Human alphaherpesvirus 1, KOS, 72 h
Outline: (§1)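 Plaque reduction assay. Vero 76 cells at 2 × 10^5/well, grown overnight to confluence in D-MEM with 10% FBS. Infected 2 h with 50–100 PFU/well, unadsorbed virus removed. Overlay of D-MEM with 1% inactivated FBS and 0.75% methylcellulose, with or without serial compound dilutions. Incubated at 37 °C for 3 days (HSV-1 KOS, CVB-2 Ohio-1) or 5 days (RSV A2). Fixed and stained with crystal violet in 50% ethanol; plaques counted; EC50 by linear regression.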

[3] = Cytotoxicity against BHK cells after 48 to 96 hrs by MTT assay; type: cell-based, Mesocricetus auratus; settings: hamster
Outline: (§2)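 Cell seeding: MDBK at 6 × 10^5 cells/mL in MEM-E with 10% horse serum and 1 mM Na pyruvate; BHK at 1 × 10^6 cells/mL in MEM-E with 10% FBS. Serial compound dilutions, 37 °C, 5% CO2. Viability of mock-infected cells by MTT after 48–96 h; CC50 is the concentration reducing viability by 50%.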

[4] = Cytotoxicity against human MT4 cells after 96 hrs by MTT assay; type: cell-based; settings: MT4 cells
Outline: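 Exponentially growing MT-4 cells at 1 × 10^5 cells/mL in RPMI-1640 with 10% FCS, exposed to serial compound dilutions at 37 °C, 5% CO2. Viability by MTT after 96 h; CC50 is the concentration reducing viability of mock-infected cells by 50%.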

Yellow fever virus = assay: Antiviral activity against Yellow fever virus 17D infected in BHK cells assessed as protection from virus-induced cytopathogenicity after 3 to 4 days by MTT method; type: functional, organism-based
Poliovirus 1 = assay: Antiviral activity against Polio virus type1 Sabin strain Chat infected in african green monkey Vero cells after 2 days by plaque reduction assay; type: functional, organism-based, Human poliovirus 1 strain Sabin; settings: Enterovirus C, 48 h
Coxsackievirus B2 = assay: Antiviral activity against Human coxsackievirus B2 Ohio-1 infected in african green monkey Vero cells after 3 days by plaque reduction assay; type: functional, organism-based, Coxsackievirus B2 (strain Ohio-1); settings: Enterovirus B, Vero, 72 h; outline: as §1
[5] = system: Human immunodeficiency virus 1; assay: Antiviral activity against HIV1 3B infected in human MT4 cells assessed as protection from virus-induced cytopathogenicity after 4 days by MTT method; type: functional, organism-based
Outline: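 MT-4 cells, 1 × 10^4/well in RPMI with or without serial compound dilutions, infected with HIV-1 IIIB, 100 CCID50 (m.o.i. 0.01). Protection from virus-induced cytopathogenicity read by MTT.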

[6] = Cytotoxicity against MDBK cells after 48 to 96 hrs by MTT assay; type: cell-based, Bos taurus; settings: cattle, MDBK cells; outline: as §2
[7] = system: Vesicular stomatitis virus; assay: Antiviral activity against VSV Indiana lab infected in african green monkey Vero cells after 2 days by plaque reduction assay; type: functional, organism-based
Vaccinia virus = assay: Antiviral activity against Vaccinia virus Elstree-Lister infected in african green monkey Vero cells after 3 days by plaque reduction assay; type: functional, organism-based; settings: Orthopoxvirus vaccinia, 72 h
[8] = system: Respiratory syncytial virus; assay: Antiviral activity against RSV A2 infected in african green monkey Vero cells after 5 days by plaque reduction assay; type: functional, organism-based; outline: as §1
[9] = human respiratory syncytial virus, A2, Vero, 120 h

SMILES	CC50 [1] [µM]	EC50 [2] [µM]	EC50 (Human alphaherpesvirus 1) [µM]	CC50 [3] [µM]	CC50 at 96 h [4] [µM]	EC50 (Yellow fever virus) [µM]	EC50 (Poliovirus 1) [µM]	EC50 (Coxsackievirus B2) [µM]	Activity [5]	CC50 [6] [µM]	Activity [7]	EC50 (Vaccinia virus) [µM]	EC50 [8, 9] [µM]	EC50 ([8]; vero) [µM]
O=C(O)CCC(=O)Nc1ccc(-c2nc3cc(C(F)(F)F)ccc3[nH]2)cc1	> 100	> 100	> 100	> 100	> 100	> 100	> 100	> 100	inactive	> 100	inactive	–	–	–
Nc1nc2c(ncn2COCCO)c(=O)[nH]1 [ACYCLOVIR]	> 100	> 100	3	> 100	> 100	> 100	> 100	> 100	–	> 100	–	> 100	> 100	–
C[C@@]1(O)[C@H](O)[C@@H](CO)O[C@H]1n1cnc2c(=O)[nH]c(N)nc21 [2'-B-METHYL-GUANOSINE]	> 100	–	> 100	90	> 100	1.8	> 100	20	–	> 100	–	> 100	> 100	–
O=c1cnn([C@@H]2O[C@H](CO)[C@@H](O)[C@H]2O)c(=O)[nH]1 (stereo in doubt; form 2) [6-AZAURIDINE]	–	> 100	> 20	> 100	–	26	–	> 20	–	> 100	–	–	–	1.2
O=C(Nc1ccc(-c2nc3cc(C(F)(F)F)ccc3[nH]2)cc1)Nc1ccc(-c2nc3cc(C(F)(F)F)ccc3[nH]2)cc1	> 100	> 100	> 100	17	> 100	> 17	> 100	> 100	inactive	> 100	inactive	–	–	–
O=C(CN1CCN(c2ccccc2)CC1)Nc1ccc(-c2nc3cc(C(F)(F)F)ccc3[nH]2)cc1	> 100	> 32	> 100	> 100	0.9	> 100	> 100	> 100	inactive	32	inactive	–	–	–
CN1CCN(CC(=O)Nc2ccc(-c3nc4cc(Cl)c(Cl)cc4[nH]3)cc2)CC1	> 100	4	51	41	11	> 41	89	> 100	inactive	90	inactive	6	–	–
O=C(CN1CCCC1)Nc1ccc(-c2nc3ccccc3[nH]2)cc1	> 100	10	> 100	55	40	19	90	11	inactive	70	inactive	–	–	–
O=C(CN1CCSCC1)Nc1ccc(-c2nc3cc(C(F)(F)F)ccc3[nH]2)cc1	> 100	> 100	> 100	> 100	6	> 100	> 100	> 100	inactive	> 100	inactive	–	–	–
O=C(CN1CCOCC1)Nc1ccc(-c2nc3ccccc3[nH]2)cc1	> 100	> 77	> 100	> 100	100	> 100	> 100	> 100	inactive	77	inactive	–	–	–
O=C(CN1CCOCC1)Nc1ccc(-c2nc3cc(C(F)(F)F)ccc3[nH]2)cc1	> 100	> 100	> 100	86	> 100	> 86	> 100	> 100	inactive	> 100	inactive	–	–	–
COc1c(C)c2c(c(O)c1C/C=C(\C)CCC(=O)O)C(=O)OC2 [MYCOPHENOLIC ACID]	≥ 13	> 42	> 13	> 100	–	> 100	> 13	> 13	–	–	–	–	0.6	–
Nc1ccc(-c2nc3cc(C(F)(F)F)ccc3[nH]2)cc1	> 100	15	> 100	100	62	> 100	47	17	inactive	82	inactive	–	–	–
O=C(CCl)Nc1ccc(-c2nc3cc(C(F)(F)F)ccc3[nH]2)cc1	35	> 17	> 35	22	5	> 22	> 35	24	inactive	17	inactive	–	–	–
O=c1cnn([C@@H]2O[C@H](CO)[C@@H](O)[C@H]2O)c(=O)[nH]1 (stereo in doubt; form 1) [6-AZAURIDINE]	–	–	–	–	–	–	> 20	–	–	–	–	11	1.2	–
NC(=O)c1ncn([C@@H]2O[C@H](CO)[C@@H](O)[C@H]2O)n1 [RIBAVIRIN]	> 100	–	> 100	> 100	–	> 100	> 100	> 100	–	> 100	–	> 100	7	–
O=C(CNC12CC3CC(CC(C3)C1)C2)Nc1ccc(-c2nc3cc(C(F)(F)F)ccc3[nH]2)cc1	45	> 23	45	18	15	> 18	> 45	> 45	inactive	23	inactive	–	–	–
C#C[C@@]1(O)[C@H](O)[C@@H](CO)O[C@H]1n1ccc(N)nc1=O [2'-ETHYNYL-D-CYTIDINE]	> 100	38	> 100	> 100	≥ 100	> 100	23	27	–	> 100	–	> 100	> 100	–
CC(=O)Nc1ccc(-c2nc3ccccc3[nH]2)cc1	> 100	90	> 100	> 100	100	> 100	> 100	87	inactive	> 100	inactive	–	–	–
CCC(=O)Nc1ccc(-c2nc3ccccc3[nH]2)cc1	> 100	47	> 100	≥ 100	35	> 100	35	9	inactive	> 100	inactive	–	–	–
O=C(CN1CCCCC1)Nc1ccc(-c2nc3cc(C(F)(F)F)ccc3[nH]2)cc1	31	2	> 31	12	6	> 12	> 31	9	inactive	6	inactive	–	–	–
O=C(CN1CCCCC1)Nc1ccc(-c2nc3ccccc3[nH]2)cc1	> 100	7	> 100	31	31	> 31	> 100	17	inactive	18	inactive	–	–	–
